The record followed here is ChEMBL document CHEMBL4219082, “2-Arylthio-5-iodo pyrimidine derivatives as non-nucleoside HBV polymerase inhibitors” (Bioorg Med Chem, 2018).

Series [1] in a line: (§1) Inhibition of DHBV DNA polymerase derived from infected duckling liver assessed as decrease in biotin-11-dUTP incorporation using poly (A)/oligo(dT)15 as template/primer after 1 hr by ELISA. Further details: species or system Duck hepatitis B virus. Summed up:
(§2)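 Enzyme is DHBV polymerase from liver homogenate of infected ducklings. It was pelleted, and the 35% and 40% fractions of a sucrose density gradient were pooled and used at a "1/100" dilution of one liver's yield. Oligo(dT)15 primer is covalently immobilized on the plate. The mix contains 17.5 µg/ml poly(A), 8 µM dTTP, 2 µM biotin-11-dUTP, 5 mM DTT, 17 mM MgCl2, 65 µg/ml BSA, 50 mM Tris-HCl pH 8.3 and 75 mM KCl. Incubation is 1 h at 37 °C. After BSA blocking, streptavidin-alkaline phosphatase is added and PNPP signal is read after NaOH stop. Line 6 is tested at 100 µM and line 7 at 200 µM.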

Series [2] in a line: Cytotoxicity against human HepG2.2.15 cells […] by MTT assay. Format: cell-based, HepG2 2.2.15. In outline: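 HepG2.2.15 cells were seeded at 2×10^5 cells/mL and dosed with graded compound concentrations after 24 h. Medium with compound was refreshed at 72 h, then cells were kept a further 72 h. MTT was added for 4 h, formazan was dissolved in DMSO and absorbance read at 490 nm. The value is CC50, the concentration giving 50% cytotoxicity.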
A general note: Formazan colour is commonly taken as a measure of viable cells.

Series [3] can be described thus: Selectivity index, ratio of CC50 for human HepG2.2.15 cells to EC50 for HBV infected in human HepG2.2.15 cells. The note with it: read-out: Ratio CC50/EC50. The series is classed as toxicity, cell-based. In outline: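 Selectivity index is calculated as CC50/EC50. CC50 comes from an MTT assay and EC50 from qRT-PCR of intracellular HBV DNA. Both use HepG2.2.15 cells dosed for two 72 h periods with a medium renewal between them.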

In series [4] the test system is Hepatitis B virus. In words: Antiviral activity against HBV infected in human HepG2.2.15 cells assessed as inhibition of viral DNA levels at 10 uM after […] by qRT-PCR analysis. The series is classed as functional, organism-based. In outline: (§3)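 HepG2.2.15 cells were seeded at 2×10^5 cells/mL and exposed to compound 24 h later. Compound-containing medium was renewed at 72 h and cells were kept another 72 h. After a PBS wash, intracellular HBV DNA was extracted from lysates and quantified by qRT-PCR. Line 1 gives the 50% inhibitory concentration; lines 2 and 3 test single concentrations of 10 µM and 20 µM.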
Background: In qPCR the cycle at which signal appears reflects the starting amount.

The test system of series [5] is Duck hepatitis B virus. The experiment in a line: Inhibition of DHBV DNA polymerase derived from infected duckling liver assessed as decrease in biotin-11-dUTP incorporation using poly (A)/oligo(dT)15 as template/primer at 200 uM after 1 hr by ELISA. Summed up:
as §2

Series [6] has as its system Duck hepatitis B virus. The series is described as §1. Summed up:
as §2

The test system of series [7] is Duck hepatitis B virus. The experiment in a line: Inhibition of DHBV DNA polymerase derived from infected duckling liver assessed as decrease in biotin-11-dUTP incorporation using poly (A)/oligo(dT)15 as template/primer at 100 uM after 1 hr by ELISA relative to control. In outline: as §2
For orientation: In an ELISA, binding on a coated surface is turned into a signal by an enzyme label.

For series [8], the system named is Hepatitis B virus. The experiment in a line: Antiviral activity against HBV infected in human HepG2.2.15 cells assessed as inhibition of viral DNA levels at 20 uM […] by qRT-PCR analysis relative to control. Format: functional. Summed up: as §3

Calls of active or inactive are those of the source. No cut-off for these calls is given here.

Broadly, the IC50 is the concentration that gives 50% inhibition. The term CC50 denotes the concentration at which the toxic effect on the cells reaches its halfway point. Lower therefore signals harm at low concentration. Consider `O=c1[nH]c(SCc2ccc([N+](=O)[O-])cc2)nc(Cc2ccccc2)c1I`, for which, in series [1], the IC50 was 42.8 µM. The compound further yielded a CC50 in series [2] of 52.7 µM. In addition, in series [3], the selectivity ratio stood at 7.
As a reminder, the inhibition is how much of the control response was suppressed. On to `N#Cc1ccc(CSc2nc(Cn3nnc4ccccc43)c(I)c(=O)[nH]2)cc1`, for which the inhibition result with Hepatitis B virus [4] was “inactive”. In addition, the half-maximal inhibitory concentration (IC50) in series [1] came out at 128 µM.
For the compound `N#Cc1ccc(CSc2nc(CN3CCc4ccccc4C3)c(I)c(=O)[nH]2)cc1`, in series [1], the IC50 worked out at 60.5 µM.
`COC(=O)c1ccc(CSc2nc(Cc3cc(C)cc(C)c3)c(I)c(=O)[nH]2)cc1`: the IC50 in series [1] is 38.8 µM. In addition, in series [2], the CC50 was determined as 64.8 µM. Further, the selectivity ratio in series [3] was found to be 5.
On to `Cc1cc(C)cc(Cc2nc(SCc3ccc(C#N)cc3)[nH]c(=O)c2I)c1`, for which the IC50 in series [1] was found to be 35.6 µM. Further, in series [2], the CC50 was 43.2 µM. In series [3], the selectivity ratio came to 6.1.
As to `Cc1cc(C)cc(Cc2nc(SCCc3ccc([N+](=O)[O-])cc3)[nH]c(=O)c2I)c1`, the IC50 in series [1] came out at 71.9 µM. The CC50 in series [2] is 66.6 µM. Also, the selectivity ratio in series [3] is 6.8.
`N#Cc1ccc(CSc2nc(CN3CCCCC3)c(I)c(=O)[nH]2)cc1`: the inhibition result in the series with Hepatitis B virus [4] and with Duck hepatitis B virus [5] was “inactive” each time.
As to `CN1CCN(C(=O)c2nc(SCc3ccc(C#N)cc3)[nH]c(=O)c2I)CC1`, in series [2], the 50% cytotoxic concentration (CC50) is above 100 µM. Besides, the inhibition entry in the series on Duck hepatitis B virus [5] was “inactive”. Further, the selectivity ratio in series [3] is above 38.
On to `O=c1[nH]c(SCc2ccc([N+](=O)[O-])cc2)nc(Cc2cc(F)cc(F)c2)c1I`, for which the 50% inhibitory concentration (IC50) in series [1] was 29.5 µM. The compound further returned a half-maximal cytotoxic concentration (CC50) in series [2] above 100 µM. The selectivity ratio in series [3] is above 16.
In the case of `O=c1[nH]c(SCc2ccc([N+](=O)[O-])cc2)nc(Cn2nnc3ccccc32)c1I`, the inhibition entry in the series with Hepatitis B virus [4] was “inactive”. Moreover, the 50% inhibitory concentration (IC50) in series [1] worked out at 104 µM.
As to `N#Cc1ccc(CSc2nc(C(=O)N3CCCc4ccccc43)c(I)c(=O)[nH]2)cc1`, the IC50 in series [1] was above 200 µM. For the same compound, in series [2], the CC50 is above 100 µM. Besides, in series [3], the selectivity ratio was above 62.
For the compound `O=C(O)P(=O)(O)O` [FOSCARNET], the IC50 in series [1] worked out at 6.54 µM. The inhibition result with Duck hepatitis B virus [6] is “Dose-dependent effect”.
In turn, `Nc1ccn([C@H]2CS[C@@H](CO)O2)c(=O)n1` yielded a CC50 in series [2] above 100 µM. Besides, the selectivity ratio in series [3] was above 164.
As for `O=c1cc(Cc2cc(F)cc(F)c2)nc(SCc2ccc([N+](=O)[O-])cc2)[nH]1`, in the series on Duck hepatitis B virus [7], the inhibition was found to be 16.1%. Also, the inhibition at 20 µM with Hepatitis B virus [8] was 32.9%.
In the same order, the values of `COC(=O)c1ccc(CSc2nc(Cc3cc(C)cc(C)c3)cc(=O)[nH]2)cc1` are 3.66% and 13.3%.
As to `Cc1cc(C)cc(Cc2nc(SCc3ccc([N+](=O)[O-])cc3)[nH]c(=O)c2I)c1`, in series [1], the IC50 amounted to 33 µM. In series [2], the half-maximal cytotoxic concentration (CC50) was determined as 39 µM. Further, the selectivity ratio in series [3] came out at 5.9.
As for `Cc1cc(C)cc(Cc2nc(SCCOc3ccc([N+](=O)[O-])cc3)[nH]c(=O)c2I)c1`, the half-maximal inhibitory concentration (IC50) in series [1] worked out at 56 µM. Further, in series [2], the 50% cytotoxic concentration (CC50) came to 96.6 µM. The selectivity ratio in series [3] came to 14.
With `N#Cc1ccc(CSc2nc(C(=O)NCCCc3ccccc3)c(I)c(=O)[nH]2)cc1`, the IC50 in series [1] was above 200 µM. This compound also had a CC50 in series [2] above 50 µM. Besides, the selectivity ratio in series [3] is above 30.
In the same order, the values of `CC(=O)c1ccc(CSc2nc(Cc3cc(C)cc(C)c3)c(I)c(=O)[nH]2)cc1` are 42.9 µM, 78.3 µM and 6.4.
